# Data taken from ChEMBL document CHEMBL3774373, “Activity and Predicted Nephrotoxicity of Synthetic Antibiotics Based on Polymyxin B” (J Med Chem, 2016).
# Numbered stars: 1 amine (or outer) side, 2 acyl side, 3 side chain; on linkers, the order of the positions; unused ones are H or OH. Bridge positions count the residues as written; N and C are the ends. Square brackets hold non-standard residues; d marks the D form. Peptide text beside a SMILES is read from it. * marks the point of attachment. Benzoyl(4-OPh) = O=C(c1ccc(Oc2ccccc2)cc1)*; Benzoyl(4-Ph) = O=C(c1ccc(-c2ccccc2)cc1)*; Bip = N[C@@H](Cc1ccc(-c2ccccc2)cc1)C(=O)O; NH(2-ClPh) = Clc1ccccc1N*; dDab = NCC[C@@H](N)C(=O)O; Octanoyl = CCCCCCCC(=O)*; Dab = NCC[C@H](N)C(=O)O; CO = O=C([*:1])[*:2]
# Columns and labels:
# Pseudomonas aeruginosa [1] = test: Antibacterial activity against Pseudomonas aeruginosa IFO3080; type: functional
# Klebsiella pneumoniae [2] = test: Antibacterial activity against Klebsiella pneumoniae ATCC BAA-2146 expressing NDM-1 after 18 hrs by 2 fold serial dilution method; type: functional; conditions: ATCC BAA-2146, 18 h
# Summary of the method: (§1)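 Overnight cultures at 37 °C in nutrient or Mueller Hinton broth with shaking were diluted 50-fold in MHB and grown 1.5–3 h to mid-log phase. The inoculum was 5×10^5 CFU/mL in MHB. Compounds were 2-fold serially diluted, final 32 to 0.015 μg/mL. After 18 h at 37 °C, the MIC was read visually as the lowest concentration with no visible growth.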
# [3] = Cytotoxicity against human HepG2 cells after 24 hrs by resazurin assay; type: cell-based; conditions: HepG2 cells
# Klebsiella pneumoniae [4] = test: Antibacterial activity against clinical isolate carbapenem and polymyxin resistant Klebsiella pneumoniae Koprana 100650661:1 after 18 hrs by 2 fold serial dilution method; type: functional; conditions: Koprana 100650661:1, 18 h
# Summary of the method: (§2)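 Polymyxin-resistant clinical isolates were grown overnight at 37 °C in NB or MHB with shaking, diluted 50-fold in MHB and grown 1.5–3 h to mid-log phase. The inoculum was 5×10^5 CFU/mL. Compounds were 2-fold broth serial dilutions, final 32 to 0.015 μg/mL; the polymyxin controls ran 128–0.06 μg/mL. The MIC was the lowest concentration with no visible growth after 18 h at 37 °C.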
# Pseudomonas aeruginosa [5] = test: Antibacterial activity against Pseudomonas aeruginosa ATCC 27853 after 18 hrs by 2 fold serial dilution method; type: functional; conditions: ATCC 27853, 18 h
# Summary of the method: (§3)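 Overnight cultures in nutrient or Mueller Hinton broth at 37 °C with shaking, diluted 50-fold into fresh MHB and grown 1.5–3 h to mid-log. Inoculum 5×10^5 CFU/mL in 2-fold serial dilutions, final range 32 to 0.015 μg/mL. MIC read visually after 18 h at 37 °C as the lowest concentration with no visible growth.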
# Acinetobacter baumannii [6] = test: Antibacterial activity against Acinetobacter baumannii ATCC 19606 after 18 hrs by 2 fold serial dilution method; type: functional; conditions: ATCC 19606, 18 h; summary of the method: as §3
# Klebsiella pneumoniae [7] = test: Antibacterial activity against Klebsiella pneumoniae ATCC 13883 after 18 hrs by 2 fold serial dilution method; type: functional; conditions: ATCC 13883, 18 h; summary of the method: as §3
# Staphylococcus aureus = test: microbe, parasite or virus in culture; conditions: ATCC 25923, 18 h
# Escherichia coli [8] = test: Antibacterial activity against Escherichia coli IFO12734; type: functional
# Escherichia coli [9] = test: Antibacterial activity against Escherichia coli ATCC 25922 after 18 hrs by 2 fold serial dilution method; type: functional; conditions: ATCC 25922, 18 h; summary of the method: as §3
# Pseudomonas aeruginosa [10] = test: Antibacterial activity against clinical isolate polymyxin resistant Pseudomonas aeruginosa FADDI-PA070 after 18 hrs by 2 fold serial dilution method; type: functional; conditions: FADDI-PA070, 18 h; summary of the method: as §2
# Klebsiella pneumoniae [11] = test: Antibacterial activity against clinical isolate carbapenem and polymyxin resistant Klebsiella pneumoniae 138-16357-20362 after 18 hrs by 2 fold serial dilution method; type: functional; conditions: 138-16357-20362, 18 h; summary of the method: as §2
# Klebsiella pneumoniae [12] = test: Antibacterial activity against multidrug resistant Klebsiella pneumoniae ATCC 700603 after 18 hrs by 2 fold serial dilution method; type: functional; conditions: Klebsiella pneumoniae, 700603, 18 h; summary of the method: as §1
# Pseudomonas aeruginosa [13] = test: Antibacterial activity against clinical isolate polymyxin resistant Pseudomonas aeruginosa PA9704 after 18 hrs by 2 fold serial dilution method; type: functional; conditions: PA9704, 18 h; summary of the method: as §2
# Acinetobacter baumannii [14] = test: Antibacterial activity against clinical isolate carbapenem and polymyxin resistant Acinetobacter baumannii Ptyela 100734512:2 after 18 hrs by 2 fold serial dilution method; type: functional; conditions: Ptyela 100734512:2, 18 h; summary of the method: as §2
# [15] = Cytotoxicity against HEK293 cells after 24 hrs by resazurin assay; type: cell-based; conditions: human, HEK293 cells
# [16] = Cytotoxicity against HK2 cells assessed as LDH release by Western blot analysis; type: cell-based, HK-2; conditions: human, primary human renal proximal tubule epithelial cells; read-out: CC50
# [17] = Cytotoxicity against HK2 cells assessed as GGT release by Western blot analysis; type: cell-based, HK-2; conditions: human, primary human renal proximal tubule epithelial cells; read-out: CC50
# [18] = Cytotoxicity against primary human proximal tubule cells assessed as GGT release at 100 ug/mL by Western blot analysis
# [19] = Cytotoxicity against HK2 cells assessed as LDH release by Western blot analysis; conditions: human, hk-2
SMILES,MIC (Pseudomonas aeruginosa [1]) [µM],MIC (Klebsiella pneumoniae [2]) [µg/mL],CC50 at 24 h [3] [µM],MIC (Klebsiella pneumoniae [4]) [µg/mL],MIC (Pseudomonas aeruginosa [5]) [µg/mL],MIC (Acinetobacter baumannii [6]) [µg/mL],MIC (Klebsiella pneumoniae [7]) [µg/mL],MIC (Staphylococcus aureus) [µg/mL],MIC (Escherichia coli [8]) [µM],MIC (Escherichia coli [9]) [µg/mL],MIC (Pseudomonas aeruginosa [10]) [µg/mL],MIC (Klebsiella pneumoniae [11]) [µg/mL],MIC (Klebsiella pneumoniae [12]) [µg/mL],MIC (Pseudomonas aeruginosa [13]) [µg/mL],MIC (Acinetobacter baumannii [14]) [µg/mL],CC50 at 24 h [15] [µM],CC50 [16] [µg/mL],CC50 [17] [µg/mL],Activity [18],Activity [19]
CCCCCCCC(=O)N[C@@H](CCN)C(=O)N[C@H](C(=O)N[C@@H](CCN)C(=O)N[C@H]1CCNC(=O)[C@H]([C@@H](C)O)NC(=O)[C@H](CCN)NC(=O)[C@H](CCN)NC(=O)[C@H](CC(C)C)NC(=O)[C@@H](Cc2ccccc2)NC(=O)[C@H](CCN)NC1=O)[C@@H](C)O (Octanoyl-[Dab]T[Dab][Dab][Dab][dF]L[Dab][Dab]T; lactam 4-C),1,0.5,> 300,> 128,1,0.5,2,> 128,0.5,0.5,> 32,> 128,1,> 128,> 64,–,–,–,–,–
CCCCCCCC(=O)N[C@@H](CCN)C(=O)N[C@H](C(=O)NCC(=O)N[C@H]1CCNC(=O)[C@H]([C@@H](C)O)NC(=O)[C@H](CCN)NC(=O)[C@H](CCN)NC(=O)[C@H](CC(C)C)NC(=O)[C@@H](Cc2ccccc2)NC(=O)[C@H](CCN)NC1=O)[C@@H](C)O (Octanoyl-[Dab]TG[Dab][Dab][dF]L[Dab][Dab]T; lactam 4-C),–,0.5,> 300,> 32,2,1,0.5,> 64,–,0.5,> 32,> 32,1,> 32,> 32,> 300,122,> 128,–,–
CC(C)C[C@@H]1NC(=O)[C@@H](Cc2ccccc2)NC(=O)[C@H](CCN)NC(=O)[C@@H](NC(=O)[C@H](CCN)NC(=O)[C@@H](NC(=O)[C@H](CCN)NC(=O)c2ccc(-c3ccccc3)cc2)[C@@H](C)O)CCNC(=O)[C@H]([C@@H](C)O)NC(=O)[C@H](CCN)NC(=O)[C@H](CCN)NC1=O ({Benzoyl(4-Ph)}-[Dab]T[Dab][Dab][Dab][dF]L[Dab][Dab]T; lactam 4-C),–,0.5,298,> 32,1,0.5,0.5,> 32,–,0.5,8,> 32,1,> 32,8,297,> 128,> 128,Non-toxic,Non-toxic
CC(C)C[C@@H]1NC(=O)[C@@H](Cc2ccccc2)NC(=O)[C@H](CCN)NC(=O)[C@@H](NC(=O)[C@H](CCN)NC(=O)[C@@H](NC(=O)[C@H](CCN)NC(=O)c2ccc(Oc3ccccc3)cc2)[C@@H](C)O)CCNC(=O)[C@H]([C@@H](C)O)NC(=O)[C@H](CCN)NC(=O)[C@H](CCN)NC1=O ({Benzoyl(4-OPh)}-[Dab]T[Dab][Dab][Dab][dF]L[Dab][Dab]T; lactam 4-C),–,0.5,287,> 32,1,0.5,0.5,> 32,–,0.5,8,> 32,0.5,32,16,296,> 128,> 128,Non-toxic,Non-toxic
CCCCCCCC(=O)N[C@@H](CCN)C(=O)N[C@H](C(=O)N[C@@H](CCN)C(=O)N[C@H]1CCNC(=O)[C@H]([C@@H](C)O)NC(=O)[C@H](CCN)NC(=O)[C@H](CCN)NC(=O)[C@H](Cc2ccc(-c3ccccc3)cc2)NC(=O)[C@@H](Cc2ccccc2)NC(=O)[C@H](CCN)NC1=O)[C@@H](C)O (Octanoyl-[Dab]T[Dab][Dab][Dab][dF][Bip][Dab][Dab]T; lactam 4-C),–,1,117,32,2,1,4,8,–,1,16,> 32,2,16,32,–,–,–,–,–
CCCCCCCC(=O)N[C@@H](CCN)C(=O)N[C@H](C(=O)N[C@@H](CCN)C(=O)N[C@H]1CCNC(=O)[C@H]([C@@H](C)O)NC(=O)[C@H](CCNC(=O)[C@@H](N)CCC(=O)O)NC(=O)[C@H](CCN)NC(=O)[C@H](CC(C)C)NC(=O)[C@@H](Cc2ccccc2)NC(=O)[C@H](CCN)NC1=O)[C@@H](C)O (Octanoyl-[Dab]T[Dab][Dab][Dab][dF]L[Dab][Dab](Glu)T; lactam 4-C),–,4,> 300,> 32,8,16,16,> 32,–,4,> 32,> 32,4,> 32,> 32,–,–,–,–,–
CC(C)C[C@@H]1NC(=O)[C@@H](Cc2ccccc2)NC(=O)[C@H](CCN)NC(=O)[C@@H](NC(=O)[C@@H](CCN)NC(=O)[C@@H](NC(=O)[C@H](CCN)NC(=O)Nc2ccccc2Cl)[C@@H](C)O)CCNC(=O)[C@H]([C@@H](C)O)NC(=O)[C@H](CCN)NC(=O)[C@H](CCN)NC1=O ({NH(2-ClPh)-CO}-[Dab]T[dDab][Dab][Dab][dF]L[Dab][Dab]T; lactam 4-C),–,1,> 300,> 32,0.5,2,0.5,> 32,–,1,16,> 32,0.5,> 32,> 32,–,–,–,–,–
